Experimental data taken from ChEMBL document CHEMBL1146360, “Benzoic acid and pyridine derivatives as inhibitors of Trypanosoma cruzi trans-sialidase” (Bioorg Med Chem, 2007).

What was measured:
Trypanosoma cruzi [1] = assay: Apparent activation of Trypanosoma cruzi recombinant Trans-sialidase; details: concentration not given here
In short: (§1)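 Recombinant His-tagged TcTS was expressed in E. coli with IPTG induction at 18 °C, then purified by metal-affinity and anion-exchange chromatography. Enzyme (0.33 mg/mL stock) and inhibitor were preincubated 10 min at 25 °C in 20 mM Tris-HCl pH 7.5. The reaction was started with MuNANA (1 mM stock) and methylumbelliferone release read continuously for 10 min at 25 °C (ex 322/em 448 nm). Percentage activity is the mean of ≥3 independent runs. I50 was fitted as V=100%/{1+([I]/I50)^s}.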

Trypanosoma cruzi [2] = details: at 1 mM
[3] = Inhibition of Trypanosoma cruzi recombinant Trans-sialidase; details: read-out: I50; in short: as §1
Trypanosoma cruzi [4] = assay: Inhibition of Trypanosoma cruzi recombinant Trans-sialidase at 0.4 mM; in short: as §1
Trypanosoma cruzi [5] = assay: Inhibition of Trypanosoma cruzi recombinant Trans-sialidase at 0.5 mM; in short: as §1

SMILES | inhibition (Trypanosoma cruzi [2]) [%] | further results
N=C(N)Nc1cc(CCN)cc(C(=O)O)c1 |  | inhibition (Trypanosoma cruzi [1]): -19%
NC(N)=Nc1cc(C(=O)O)cc(CCO)c1N | 0 | 
CS(=O)(=O)Nc1c(/C=N/O)cc(C(=O)O)cc1N=C(N)N | 46 | 
CC(=O)Nc1cc(C(=O)O)ccc1N1CCOCC1 |  | IC50 [3]: 580 µM
CS(=O)(=O)Nc1ccc(C(=O)O)cc1C(O)CN (stereo unspecified) | 17 | 
CC(=O)Nc1cnc(C(=O)O)cc1N | 14 | 
CS(=O)(=O)Nc1c(CO)cc(C(=O)O)cc1N=C(N)N | 11 | 
CC(=O)Nc1ccc(C(=O)O)cc1CC(N)=O | 0 | 
CC(=O)Nc1ccc(C(=O)O)cc1CC(O)CO (stereo in doubt; 32) | 0 | 
CC(=O)Nc1ccc(C(=O)O)cc1CCO | 16 | 
N=C(N)Nc1cc(/C=N/O)cc(C(=O)O)c1 | 35 | 
NC(N)=Nc1cc(C(=O)O)ccc1NCc1ccccc1 | 9 | 
CC(=O)Nc1ccc(C(=O)O)nc1 | 22 | 
C[S+]([O-])Nc1ccc(C(=O)O)cc1N=C(N)N (stereo unspecified) | 29 | 
Nc1cc(C(=O)O)ccc1SCc1ccccc1 |  | IC50 [3]: 700 µM
CC(=O)Nc1c(CCO)cc(C(=O)O)cc1N=C(N)N | 0 | 

SMILES | inhibition (Trypanosoma cruzi [2]) [%] | further results
CNC(=O)c1ccc(C(=O)O)cc1NC(=N)N |  | IC50 [3]: 760 µM
CC(=O)Nc1ccc(C(=O)O)cc1CO |  | IC50 [3]: 540 µM
CC(=O)Nc1ccc(C(=O)O)cc1/C=N/O | 24 | 
CS(=O)(=O)Nc1ccc(C(=O)O)nc1 | 25 | 
NC(N)=Nc1cc(C(=O)O)ccc1SCc1ccccc1 |  | inhibition (Trypanosoma cruzi [4]): 43%
CC(=O)Nc1ccc(C(=O)O)cc1CC(O)CO (stereo in doubt; 31) | 17 | 
Nc1cc(C(=O)O)ccc1NC(=O)Cc1ccccc1 |  | IC50 [3]: 1200 µM
CC(=O)Nc1ccc(C(=O)O)cc1CCN | 25 | 
NC(N)=Nc1cc(C(=O)O)ccc1NC(=O)Cc1ccccc1 |  | inhibition (Trypanosoma cruzi [5]): 54%
CC(=O)Nc1ccc(C(=O)O)nc1N |  | IC50 [3]: 440 µM
CC(=S)Nc1ccc(C(=O)O)nc1 |  | IC50 [3]: 540 µM
CC(=O)Nc1ccc(C(=O)O)cc1 | 0 | 
O=C(CN1CCOCC1)Nc1ccc(C(=O)O)cc1 | 0 | 
NCC(=O)Nc1cc(C(=O)O)ccc1SCc1ccccc1 |  | IC50 [3]: 1000 µM
Nc1cc(C(=O)O)ccc1NCc1cccnc1 |  | IC50 [3]: 740 µM
